Tests used:
Format in all cases: functional
[1] = tested on: K562; assay: Growth inhibition of human K562 cells after 48 hrs by sulforhodamine B assay; details: K562, 48 h
In short: (§1)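 NCI 60-human-tumor-cell-line panel, with compounds tested over a 5-log dose range. Values are taken from dose-response curves as log10 molar concentrations: GI50 is 50% net growth inhibition, TGI is total growth inhibition, and LC50 is 50% net cell death.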

[2] = tested on: HL-60(TB); assay: Growth inhibition of human HL-60(TB) cells after 48 hrs by sulforhodamine B assay; details: HL-60, 48 h
In short: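 Tested only on compounds active in a three-line prescreen, in the NCI 60-human-tumour-cell-line panel over a 5-log dose range. Values come from dose–response curves as log10 molar GI50, the concentration inhibiting 50% net cell growth. Log10 TGI (total growth inhibition) and log10 LC50 (50% net cell death) were derived too. Mean graph midpoints include insensitive lines at the highest concentration tested.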

[3] = Growth inhibition of human Hs 578T cells after 48 hrs by sulforhodamine B assay; in short: as §1
[4] = tested on: NCI-H460; assay: Anticancer activity against human NCI-H460 cells assessed as cell growth at 100 uM after 48 hrs by sulforhodamine B assay; details: NCI-H460, 48 h, read-out: Activity
[5] = tested on: OVCAR-4; assay: Growth inhibition of human OVCAR4 cells after 48 hrs by sulforhodamine B assay; details: OVCAR-4, 48 h; in short: as §1
[6] = tested on: NCI-H522; assay: Growth inhibition of human NCI-H522 cells after 48 hrs by sulforhodamine B assay; details: NCI-H522, 48 h; in short: as §1
[7] = tested on: HOP-62; assay: Growth inhibition of human HOP62 cells after 48 hrs by sulforhodamine B assay; details: HOP-62, 48 h; in short: as §1
[8] = tested on: 786-0; assay: Growth inhibition of human 786-0 cells after 48 hrs by sulforhodamine B assay; details: 786-0, 48 h; in short: as §1
[9] = tested on: M14; assay: Growth inhibition of human M14 cells after 48 hrs by sulforhodamine B assay; details: M14, 48 h; in short: as §1
[10] = tested on: PC-3; assay: Growth inhibition of human PC3 cells after 48 hrs by sulforhodamine B assay; details: PC-3, 48 h; in short: as §1
[11] = tested on: U-251; assay: Growth inhibition of human U251 cells after 48 hrs by sulforhodamine B assay; details: U-251, 48 h
In short: (§2)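 Run in the NCI 60-human-tumour-cell-line panel, tested over a 5-log dose range. Dose–response curves gave three values per cell line, each as a log10 molar concentration: GI50 (50% inhibition of net cell growth), TGI (total inhibition of net growth) and LC50 (50% net cell death). The mean graph midpoint is the arithmetic mean over all lines, with insensitive lines entered at the highest concentration tested.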

[12] = tested on: IGROV-1; assay: Growth inhibition of human IGROV1 cells after 48 hrs by sulforhodamine B assay; details: IGROV-1, 48 h; in short: as §1
[13] = tested on: MCF7; assay: Growth inhibition of human MCF7 cells after 48 hrs by sulforhodamine B assay; details: MCF7, 48 h; in short: as §1
[14] = tested on: CAKI-1; assay: Growth inhibition of human Caki1 cells after 48 hrs by sulforhodamine B assay; details: CAKI-1, 48 h; in short: as §1
[15] = tested on: SF-268; assay: Anticancer activity against human SF268 cells assessed as cell growth at 100 uM after 48 hrs by sulforhodamine B assay; details: SF-268, 48 h, read-out: Activity
[16] = tested on: MCF7; assay: Anticancer activity against human MCF7 cells assessed as cell growth at 100 uM after 48 hrs by sulforhodamine B assay; details: MCF7, 48 h, read-out: Activity
[17] = tested on: SF-268; assay: Growth inhibition of human SF268 cells after 48 hrs by sulforhodamine B assay; details: SF-268, 48 h; in short: as §1
[18] = tested on: UO-31; assay: Growth inhibition of human UO31 cells after 48 hrs by sulforhodamine B assay; details: UO-31, 48 h; in short: as §2
[19] = tested on: OVCAR-8; assay: Growth inhibition of human OVCAR8 cells after 48 hrs by sulforhodamine B assay; details: OVCAR-8, 48 h; in short: as §1
[20] = tested on: SNB-19; assay: Growth inhibition of human SNB19 cells after 48 hrs by sulforhodamine B assay; details: SNB-19, 48 h; in short: as §2
[21] = tested on: SW-620; assay: Growth inhibition of human SW620 cells after 48 hrs by sulforhodamine B assay; details: SW-620, 48 h; in short: as §2
[22] = tested on: LOX IMVI; assay: Growth inhibition of human LOXIMVI cells after 48 hrs by sulforhodamine B assay; in short: as §1
[23] = tested on: SK-MEL-28; assay: Growth inhibition of human SK-MEL-28 cells after 48 hrs by sulforhodamine B assay; details: SK-MEL-28, 48 h; in short: as §1
[24] = Growth inhibition of human […] cells after 48 hrs by sulforhodamine B assay; in short: as §1
[25] = tested on: UACC-62; assay: Growth inhibition of human UACC62 cells after 48 hrs by sulforhodamine B assay; details: UACC-62, 48 h; in short: as §2
[26] = tested on: NCI-H322M; assay: Growth inhibition of human NCI-H322M cells after 48 hrs by sulforhodamine B assay; in short: as §1
[27] = tested on: MDA-MB-435; assay: Growth inhibition of human MDA-MB-435 cells after 48 hrs by sulforhodamine B assay; details: MDA-MB-435, 48 h; in short: as §1
[28] = tested on: OVCAR-3; assay: Growth inhibition of human OVCAR-3 cells after 48 hrs by sulforhodamine B assay; details: OVCAR-3, 48 h; in short: as §1
[29] = tested on: NCI/ADR-RES; assay: Growth inhibition of human NCI/ADR-RES cells after 48 hrs by sulforhodamine B assay; in short: as §1
[30] = read-out: pLC50 (the source's name) (converted)

Question: With `Nc1cc(N)c2nc(-c3ccccc3)c(Sc3ccc(F)cc3)nc2c1` as the molecule, how does the GI50 [1] read?
Answer: 39.8 µM

Question: What about the LC50 [1] of the same molecule?
Answer: > 100 µM

Question: And the TGI ([1]; read-out: pTGI (converted))?
Answer: 38.9 µM

Question: And the GI50 [2]?
Answer: 38.9 µM

Question: What about the LC50 [2] of the same molecule?
Answer: > 100 µM

Question: What about the TGI ([2]; read-out: pTGI (converted)) of the same molecule?
Answer: > 100 µM

Question: And the GI50 [3]?
Answer: 26.9 µM

Question: What about the CC50 [3, 30] of the same molecule?
Answer: > 100 µM

Question: What about the TGI ([3]; read-out: pTGI (converted)) of the same molecule?
Answer: 61.7 µM

Question: And the growth at 100 µM [4]?
Answer: 0%

Question: And the GI50 [5]?
Answer: 22.9 µM

Question: What about the CC50 [5, 30] of the same molecule?
Answer: > 100 µM

Question: What about the TGI ([5]; read-out: pTGI (converted)) of the same molecule?
Answer: 56.2 µM

Question: And the GI50 [6]?
Answer: > 100 µM

Question: And the LC50 [6]?
Answer: > 100 µM

Question: And the TGI ([6]; read-out: pTGI (converted))?
Answer: > 100 µM

Question: What about the GI50 [7] of the same molecule?
Answer: 16.6 µM

Question: What about the LC50 [7] of the same molecule?
Answer: 70.8 µM

Question: And the TGI ([7]; read-out: pTGI (converted))?
Answer: 34.7 µM

Question: What about the GI50 [8] of the same molecule?
Answer: > 100 µM

Question: And the CC50 [8, 30]?
Answer: > 100 µM

Question: What about the TGI ([8]; read-out: pTGI (converted)) of the same molecule?
Answer: > 100 µM

Question: What about the GI50 [9] of the same molecule?
Answer: 15.8 µM

Question: What about the CC50 [9, 30] of the same molecule?
Answer: 58.9 µM

Question: And the TGI ([9]; read-out: pTGI (converted))?
Answer: 30.9 µM

Question: What about the GI50 [10] of the same molecule?
Answer: > 100 µM

Question: What about the CC50 [10, 30] of the same molecule?
Answer: > 100 µM

Question: And the TGI ([10]; read-out: pTGI (converted))?
Answer: > 100 µM

Question: What about the GI50 [11] of the same molecule?
Answer: 16.2 µM

Question: What about the LC50 (50% net cell kill) [11] of the same molecule?
Answer: 61.7 µM

Question: And the TGI ([11]; read-out: pTGI (converted))?
Answer: 31.6 µM

Question: What about the GI50 [12] of the same molecule?
Answer: 25.1 µM

Question: And the CC50 [12, 30]?
Answer: > 100 µM

Question: What about the TGI ([12]; read-out: pTGI (converted)) of the same molecule?
Answer: > 100 µM

Question: And the GI50 [13]?
Answer: 20 µM

Question: And the CC50 [13, 30]?
Answer: > 100 µM

Question: What about the TGI ([13]; read-out: pTGI (converted)) of the same molecule?
Answer: 63.1 µM

Question: And the GI50 [14]?
Answer: > 100 µM

Question: What about the CC50 [14, 30] of the same molecule?
Answer: > 100 µM

Question: And the TGI ([14]; read-out: pTGI (converted))?
Answer: > 100 µM

Question: And the growth at 100 µM [15]?
Answer: 0%

Question: And the growth at 100 µM [16]?
Answer: 7%

Question: And the GI50 [17]?
Answer: 17.8 µM

Question: And the LC50 [17]?
Answer: 85.1 µM

Question: What about the TGI ([17]; read-out: pTGI (converted)) of the same molecule?
Answer: 38.9 µM

Question: And the GI50 [18]?
Answer: > 100 µM

Question: What about the CC50 [18, 30] of the same molecule?
Answer: > 100 µM

Question: What about the TGI ([18]; read-out: pTGI (converted)) of the same molecule?
Answer: > 100 µM

Question: And the GI50 [19]?
Answer: 16.6 µM

Question: What about the CC50 [19, 30] of the same molecule?
Answer: 72.4 µM

Question: And the TGI ([19]; read-out: pTGI (converted))?
Answer: 34.7 µM

Question: And the GI50 [20]?
Answer: 20 µM

Question: What about the LC50 [20] of the same molecule?
Answer: 87.1 µM

Question: What about the TGI ([20]; read-out: pTGI (converted)) of the same molecule?
Answer: 41.7 µM

Question: And the GI50 [21]?
Answer: 22.9 µM

Question: What about the CC50 [21, 30] of the same molecule?
Answer: > 100 µM

Question: What about the TGI ([21]; read-out: pTGI (converted)) of the same molecule?
Answer: 50.1 µM

Question: And the GI50 [22]?
Answer: 22.9 µM

Question: And the LC50 [22]?
Answer: 74.1 µM

Question: And the TGI ([22]; read-out: pTGI (converted))?
Answer: 40.7 µM

Question: What about the GI50 [23] of the same molecule?
Answer: 23.4 µM

Question: And the CC50 [23, 30]?
Answer: > 100 µM

Question: And the TGI ([23]; read-out: pTGI (converted))?
Answer: 53.7 µM

Question: And the GI50 [24]?
Answer: 28.2 µM

Question: What about the LC50 [24] of the same molecule?
Answer: > 100 µM

Question: And the TGI ([24]; read-out: pTGI (converted))?
Answer: 81.3 µM

Question: What about the GI50 [25] of the same molecule?
Answer: 16.6 µM

Question: And the CC50 [25, 30]?
Answer: 60.3 µM

Question: What about the TGI ([25]; read-out: pTGI (converted)) of the same molecule?
Answer: 31.6 µM

Question: And the GI50 [26]?
Answer: 20.4 µM

Question: What about the LC50 [26] of the same molecule?
Answer: 70.8 µM

Question: And the TGI ([26]; read-out: pTGI (converted))?
Answer: 38 µM

Question: And the GI50 [27]?
Answer: 16.2 µM

Question: And the CC50 [27, 30]?
Answer: 66.1 µM

Question: What about the TGI ([27]; read-out: pTGI (converted)) of the same molecule?
Answer: 33.1 µM

Question: What about the GI50 [28] of the same molecule?
Answer: 16.2 µM

Question: What about the CC50 [28, 30] of the same molecule?
Answer: 69.2 µM

Question: What about the TGI ([28]; read-out: pTGI (converted)) of the same molecule?
Answer: 33.9 µM

Question: What about the GI50 [29] of the same molecule?
Answer: 16.6 µM

Question: And the CC50 [29, 30]?
Answer: 72.4 µM

Question: What about the TGI ([29]; read-out: pTGI (converted)) of the same molecule?
Answer: 34.7 µM

Source: ChEMBL document CHEMBL1137710, “Synthesis and in vitro antitumor activity of new quinoxaline derivatives” (2009)
